Reference: ChEMBL document CHEMBL1145788, “Synthesis of ethyl 5-phenyl-6-oxa-1-azabicyclo[3.1.0]hexane-2-carboxylate derivatives and evaluation of their antimalarial activities” (J Med Chem, 2003)
Values after ≈ are worked out from the molar mass of the structure shown. Active and inactive are the calls of the source. The calls are words filed in the database; no cut-off is given here.

Legend:
[1] = Cytotoxicity against african green monkey kidney fibroblast (vero cell); type: functional, cell-based; settings: Chlorocebus sabaeus
Procedure, shortened: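 Vero (African green monkey kidney fibroblast) cytotoxicity run by the colorimetric method of Skehan and co-workers.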

Plasmodium falciparum [2] = experiment: In vitro antimalarial activity against multidrug-resistant Plasmodium falciparum K1; Not active; type: functional, organism-based
Procedure, shortened: (§1)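 Cultured P. falciparum K1 (multidrug-resistant) tested by microculture radioisotope technique (Desjardins); growth measured as [3H]hypoxanthine uptake; EC50 taken as the concentration giving 50% reduction in parasite growth; chloroquine diphosphate and artemisinin as standards.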

Plasmodium falciparum [3] = experiment: In vitro antimalarial activity against multidrug-resistant Plasmodium falciparum K1; type: functional, organism-based; procedure, shortened: as §1
[4] = tested on: Mycobacterium tuberculosis; experiment: Growth inhibitory activity against Mycobacterium tuberculosis H37R; type: functional
Procedure, shortened: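 M. tuberculosis H37Ra growth inhibition measured by microplate Alamar Blue assay (MABA); read-out as MIC; isoniazid and kanamycin sulfate run as reference drugs.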

Vero = experiment: Cytotoxicity against african green monkey kidney fibroblast (vero cell) at a concentration less than 50 ug/mL; Inactive; type: functional, cell-based; settings: Chlorocebus sabaeus

SMILES: CCOC(=O)[C@]1(CCC2OCCO2)CC[C@@]2(c3ccccc3)O[N@@]12
- IC50 [1]: > 50 µg/mL
- IA (Plasmodium falciparum [2]): inactive

SMILES: CCOC(=O)[C@@]1(CCC2OCCO2)CC[C@@]2(c3ccccc3)O[N@@]12
- IC50 [1]: > 50 µg/mL
- EC50 (Plasmodium falciparum [3]): 14.7 µg/mL (≈ 44.1 µM)
- MIC [4]: 200 µg/mL (≈ 600 µM)

SMILES: CCN(CC)CCCC(C)Nc1ccnc2cc(Cl)ccc12.O=P(O)(O)O.O=P(O)(O)O (stereo unspecified) [CHLOROQUINE PHOSPHATE]
- EC50 (Plasmodium falciparum [3]): 0.16 µg/mL

SMILES: Cc1c2ccncc2c(C)c2c1[nH]c1ccccc12 [ELLIPTECINE]
- IC50 [1]: 1 µg/mL (≈ 4.06 µM)

SMILES: CCOC(=O)[C@@]1(CCCc2ccccc2)CC[C@@]2(c3ccccc3)O[N@@]12
- IA (Vero): inactive
- EC50 (Plasmodium falciparum [3]): 2.9 µg/mL (≈ 8.25 µM)
- MIC [4]: 200 µg/mL (≈ 569 µM)

SMILES: CCOC(=O)[C@@]1(C2C[C@H]2C(=O)OC)CC[C@@]2(c3ccccc3)O[N@]21 (stereo partly specified)
- IC50 [1]: 43.4 µg/mL (≈ 131 µM)
- EC50 (Plasmodium falciparum [3]): 15.9 µg/mL (≈ 48 µM)
- MIC [4]: 100 µg/mL (≈ 302 µM)

SMILES: CCC[C@]1(C(=O)OCC)CC[C@@]2(c3ccccc3)O[N@@]12
- IC50 [1]: 28.9 µg/mL (≈ 105 µM)
- EC50 (Plasmodium falciparum [3]): 21.7 µg/mL (≈ 78.8 µM)
- MIC [4]: 100 µg/mL (≈ 363 µM)

SMILES: CCOC(=O)[C@]1(CCCc2ccccc2)CC[C@@]2(c3ccccc3)O[N@@]12
- IC50 [1]: > 50 µg/mL
- IA (Plasmodium falciparum [2]): inactive
- MIC [4]: 25 µg/mL (≈ 71.1 µM)

SMILES: C=CCCC[C@]1(C(=O)OCC)CC[C@@]2(c3ccccc3)O[N@@]12
- EC50 (Plasmodium falciparum [3]): 13.9 µg/mL (≈ 46.1 µM)

SMILES: C=CCC[C@]1(C(=O)OCC)CC[C@@]2(c3ccccc3)O[N@@]12
- EC50 (Plasmodium falciparum [3]): 44.2 µg/mL (≈ 154 µM)

SMILES: CCOC(=O)[C@@]1(C)CC[C@@]2(c3ccccc3)O[N@]21
- IC50 [1]: > 50 µg/mL
- EC50 (Plasmodium falciparum [3]): 4.6 µg/mL (≈ 18.6 µM)
- MIC [4]: 200 µg/mL (≈ 809 µM)

SMILES: CCOC(=O)[C@@]1(CCC=C(C)C)CC[C@@]2(c3ccccc3)O[N@@]12
- EC50 (Plasmodium falciparum [3]): 21.9 µg/mL (≈ 69.4 µM)

SMILES: CCCCC[C@]1(C(=O)OCC)CC[C@@]2(c3ccccc3)O[N@@]12
- IA (Vero): inactive
- EC50 (Plasmodium falciparum [3]): 3.1 µg/mL (≈ 10.2 µM)
- MIC [4]: 100 µg/mL (≈ 330 µM)

SMILES: CCCC[C@]1(C(=O)OCC)CC[C@@]2(c3ccccc3)O[N@@]12
- IA (Vero): inactive
- EC50 (Plasmodium falciparum [3]): 2.4 µg/mL (≈ 8.29 µM)
- MIC [4]: 100 µg/mL (≈ 346 µM)

SMILES: C[C@@H]1CC[C@H]2[C@@H](C)C(=O)O[C@@H]3O[C@@]4(C)CC[C@@H]1[C@]32OO4 [ARTEMISININ]
- EC50 (Plasmodium falciparum [3]): 0.0011 µg/mL (≈ 0.0039 µM)

SMILES: CCOC(=O)[C@]1(C2C[C@H]2C(=O)OC)CC[C@@]2(c3ccccc3)O[N@]21 (stereo partly specified)
- IC50 [1]: > 50 µg/mL
- IA (Plasmodium falciparum [2]): inactive
- MIC [4]: 200 µg/mL (≈ 604 µM)

SMILES: CCC[C@@]1(C(=O)OCC)CC[C@@]2(c3ccccc3)O[N@@]12
- IC50 [1]: > 50 µg/mL
- MIC [4]: 100 µg/mL (≈ 363 µM)

SMILES: NNC(=O)c1ccncc1 [ISONIAZID]
- MIC [4]: 0.05 µg/mL (≈ 0.365 µM)

SMILES: CCCC[C@@]1(C(=O)OCC)CC[C@@]2(c3ccccc3)O[N@@]12
- IA (Vero): inactive
- IA (Plasmodium falciparum [2]): inactive
- MIC [4]: 100 µg/mL (≈ 346 µM)

SMILES: CCOC(=O)[C@]1(C)CC[C@@]2(c3ccccc3)O[N@@]12
- IC50 [1]: > 50 µg/mL
- MIC [4]: 200 µg/mL (≈ 809 µM)

SMILES: CCCCC[C@@]1(C(=O)OCC)CC[C@@]2(c3ccccc3)O[N@@]12
- IC50 [1]: > 50 µg/mL
- IA (Plasmodium falciparum [2]): inactive
- MIC [4]: 100 µg/mL (≈ 330 µM)
